# Assay results collected from several papers.
# Compare with care: the assays were run in different laboratories.
# EGFR: Epidermal growth factor receptor (EGFR, Homo sapiens, UniProt P00533)
# Transmembrane protease serine 6: Transmembrane protease serine 6 (Homo sapiens, UniProt Q8IU80)
# Palmitoyl-protein thioesterase 1: Palmitoyl-protein thioesterase 1 (Homo sapiens, UniProt P50897)
Compound,target,test,conditions,quantity,result
Cc1ccc2c(-c3cc4c(CN5CCN(Cc6ccccn6)CC5)cnc(C)c4o3)cc(=O)oc2c1,EGFR,"enzyme activity, inhibitor, ADP detection",1 µM,inhibition,60 to 80%
CC(C)(NC(=O)[C@H](Cc1cscn1)NC(=O)CCc1ccccc1)C(=O)N[C@@H](CCCNC(=N)N)C(=O)c1nc2ccccc2s1,Transmembrane protease serine 6,"enzyme activity, inhibitor",0.1 µM,remaining activity,22%
[H]/N=C(\N/C(=N/[H])Nc1ccc(Cl)cc1)NC(C)C,Palmitoyl-protein thioesterase 1,"enzyme activity, inhibitor",125 µM,inhibition,-0.79%
N=C(N)NCCC[C@H](NC(=O)[C@H](CCC1CCCCC1)NC(=O)[C@H](Cc1cscn1)NC(=O)CCc1ccccc1)C(=O)c1nc2ccccc2s1,Transmembrane protease serine 6,"enzyme activity, inhibitor",0.1 µM,remaining activity,5%
COc1cnc(NS(=O)(=O)c2ccc(N)cc2)nc1,Palmitoyl-protein thioesterase 1,"enzyme activity, inhibitor",125 µM,inhibition,13.6%
CC(C)(C)C[C@H](NC(=O)[C@H](Cc1cscn1)NC(=O)CCc1ccccc1)C(=O)N[C@@H](CCCNC(=N)N)C(=O)c1nc2ccccc2s1,Transmembrane protease serine 6,"enzyme activity, inhibitor",0.1 µM,remaining activity,3%
CC1(C)C=Cc2c(ccc3c2OC[C@@H](c2ccc(O)cc2O)C3)O1,"Neuronal acetylcholine receptor; alpha4/beta2 (Homo sapiens, UniProt P17787+P43681)","ion current, two-electrode voltage clamp","13 µM, oocytes",inhibition,> 50%
C=CC(=O)N1CCC(COCC(=O)N2CCN(c3nc(-c4cnc(N)nc4C(F)F)nc(N4CCOC[C@@H]4C)n3)CC2)CC1,"Ribosomal protein S6 kinase alpha-2, N-terminal kinase domain (RPS6KA2, Homo sapiens, UniProt Q15349)","binding, competition with immobilised ligand",1 µM,remaining binding,100%
COc1ccc2[nH]cc(CCNC(C)=O)c2c1,Palmitoyl-protein thioesterase 1,"enzyme activity, inhibitor",125 µM,inhibition,8.97%
N=C(N)NCCC[C@H](NC(=O)[C@H](Cc1cccc(I)c1)NC(=O)[C@H](Cc1cscn1)NC(=O)CCc1ccccc1)C(=O)c1nc2ccccc2s1,Transmembrane protease serine 6,"enzyme activity, inhibitor",0.1 µM,remaining activity,92%
Cc1ccc2c(-c3cc4c(CNCc5cccnc5)cnc(C)c4o3)cc(=O)oc2c1C,EGFR,"enzyme activity, inhibitor, ADP detection",1 µM,inhibition,90 to 100%
CCCCCCCCCCCCCCCC(=O)O,Palmitoyl-protein thioesterase 1,"enzyme activity, inhibitor",125 µM,inhibition,42.4%
N=C(N)NCCC[C@H](NC(=O)[C@@H](NC(=O)[C@H](Cc1cscn1)NC(=O)CCc1ccccc1)c1ccccc1)C(=O)c1nc2ccccc2s1,Transmembrane protease serine 6,"enzyme activity, inhibitor",0.1 µM,remaining activity,6%
Nc1ccc(C(=O)NCC(=O)O)cc1,Palmitoyl-protein thioesterase 1,"enzyme activity, inhibitor",125 µM,inhibition,10.1%
Cc1ncc(CN2CCN(Cc3ccccn3)CC2)c2cc(C(=O)c3ccc4c(c3)OCCO4)oc12,EGFR,"enzyme activity, inhibitor, ADP detection",1 µM,inhibition,0 to 40%
N=C(N)NCCC[C@H](NC(=O)[C@H](Cc1ccc(-c2ccccc2)cc1)NC(=O)[C@H](Cc1cscn1)NC(=O)CCc1ccccc1)C(=O)c1nc2ccccc2s1,Transmembrane protease serine 6,"enzyme activity, inhibitor",0.1 µM,remaining activity,35%
Cc1cc([C@@H](C)Nc2ccccc2C(=O)O)c2nc(N3CCC(F)(F)CC3)c(C#N)c(=O)n2c1,"Mitogen-activated protein kinase 8 (MAPK8, Homo sapiens, UniProt P45983)","binding, competition with immobilised ligand",10 µM,remaining binding,100%
CC(C)(C)c1ccc(C[C@H](NC(=O)[C@H](Cc2cscn2)NC(=O)CCc2ccccc2)C(=O)N[C@@H](CCCNC(=N)N)C(=O)c2nc3ccccc3s2)cc1,Transmembrane protease serine 6,"enzyme activity, inhibitor",0.1 µM,remaining activity,98%
C=CCc1ccc(O)c(OC)c1,Palmitoyl-protein thioesterase 1,"enzyme activity, inhibitor",834 µM,inhibition,11.7%
COc1cc(-c2cncc3c2CN(C)Cc2cc(N4CCNCC4)ccc2-3)cc(OC)c1OC,"Wee1-like protein kinase (WEE1, Homo sapiens, UniProt P30291)","enzyme activity, inhibitor",1 µM,remaining activity,95%
CNc1ncc2c(/C=C/C(=O)N3CCC(OC)CC3)nn(Cc3cccc(C(F)(F)F)c3)c2n1,"Serine/threonine-protein kinase B-raf (BRAF, Homo sapiens, UniProt P15056)","enzyme activity, inhibitor, radiometric",1 µM,remaining activity,79%
C[C@@H]1O[C@@H](OC[C@H]2O[C@@H](Oc3c(-c4ccc(O)c(O)c4)oc4cc(O)cc(O)c4c3=O)[C@H](O)[C@@H](O)[C@@H]2O)[C@H](O)[C@H](O)[C@H]1O,Palmitoyl-protein thioesterase 1,"enzyme activity, inhibitor",125 µM,inhibition,61.8%
Cc1ncc(CN2CCc3ccccc3C2)c2cc(C(=O)c3ccc4c(c3)OCCO4)oc12,EGFR,"enzyme activity, inhibitor, ADP detection",1 µM,inhibition,90 to 100%
CCC[C@H](NC(=O)[C@H](Cc1cscn1)NC(=O)CCc1ccccc1)C(=O)N[C@@H](CCCNC(=N)N)C(=O)c1nc2ccccc2s1,Transmembrane protease serine 6,"enzyme activity, inhibitor",0.1 µM,remaining activity,30%
COc1cc(C=O)ccc1O,Palmitoyl-protein thioesterase 1,"enzyme activity, inhibitor",312 µM,inhibition,64%
